pIC50: −log10 of the molar value. Active and inactive are the calls of the source. No cut-off for these calls is given here.
Columns and labels:
[1] = target: T1, Tyrosine-protein kinase BTK (Homo sapiens, UniProt Q06187); assay: Inhibition of full length human unphosphorylated BTK using FITC-Ahx-TSELKKVVALYDYMPMNAND-NH2 as substrate incubated for 60 mins in presence of ATP at Km concentration
[2] = Intrinsic clearance in human liver microsomes; assay type: ADME, Microsome
[3] = target: T1, Tyrosine-protein kinase BTK; assay: Inhibition of BTK in human whole blood assessed as reduction in polyclonal anti-IgM antibody/human IL4-stimulated CD69 cell surface expression on B cells incubated for 16 hrs by FACS analysis; assay type: tissue-based
[4] = Intrinsic clearance in rat liver microsomes; assay type: ADME, Microsome
[5] = Clearance in Sprague-Dawley rat at 1 mg/kg, iv measured up to 24 hrs by HPLC analysis; assay type: ADME, organism-based; details: in vivo
[6] = tested on: Rattus norvegicus; assay: (§1) In vivo protein occupancy at BTK in Wistar Han rat spleen at 10 mg/kg, po measured after 5 hrs relative to control; assay type: functional
How it was run: (§2)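 BTK occupancy measured in spleen homogenates of female rats 5 h after a single 10 mg kg^-1 oral dose, relative to the respective vehicle control. Single-animal values, mean ± SD.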

[7] = as §1; assay type: functional; how it was run: as §2
[8] = tested on: Mus musculus; assay: […] activity in ovalbumin-immunized C57Bl6 mouse assessed as reduction in skin swelling at 30 mg/kg, po administered 2 h prior to OVA immunization and measured after 5 hrs by caliper method relative to control; assay type: functional; parameters: scale not given: the % may be the effect or the level left
How it was run: (§3)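 Mouse reverse passive Arthus reaction: acute FcγR-dependent hypersensitivity induced by intravenous ovalbumin antigen followed by intradermal polyclonal IgG anti-OVA antibody. Single oral dose given 2 h before induction; skin swelling measured 5 h after dosing, compared with vehicle control (SD shown).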

[9] = Terminal plasma concentration in ovalbumin-immunized C57Bl6 mouse at 30 mg/kg, po administered 2 h prior to OVA immunization and measured after 5 hrs; assay type: ADME, organism-based; details: read-out: Cp(T)
How it was run: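 Mice received a single oral dose 2 h before induction of the reverse passive Arthus reaction, which was intravenous ovalbumin followed by intradermal polyclonal IgG anti-OVA antibody. Terminal blood compound concentration was measured 5 h after dosing and reported in nM.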

[10] = target: T2, Epidermal growth factor receptor (Homo sapiens, UniProt P00533); assay: Inhibition of EGF-induced EGFR phosphorylation in human A431 cells preincubated for 24 hrs followed by EGF stimulation and measured after 10 mins by HTRF based immunoassay; assay type: cell-based
T2 sequence (P00533 whole entry): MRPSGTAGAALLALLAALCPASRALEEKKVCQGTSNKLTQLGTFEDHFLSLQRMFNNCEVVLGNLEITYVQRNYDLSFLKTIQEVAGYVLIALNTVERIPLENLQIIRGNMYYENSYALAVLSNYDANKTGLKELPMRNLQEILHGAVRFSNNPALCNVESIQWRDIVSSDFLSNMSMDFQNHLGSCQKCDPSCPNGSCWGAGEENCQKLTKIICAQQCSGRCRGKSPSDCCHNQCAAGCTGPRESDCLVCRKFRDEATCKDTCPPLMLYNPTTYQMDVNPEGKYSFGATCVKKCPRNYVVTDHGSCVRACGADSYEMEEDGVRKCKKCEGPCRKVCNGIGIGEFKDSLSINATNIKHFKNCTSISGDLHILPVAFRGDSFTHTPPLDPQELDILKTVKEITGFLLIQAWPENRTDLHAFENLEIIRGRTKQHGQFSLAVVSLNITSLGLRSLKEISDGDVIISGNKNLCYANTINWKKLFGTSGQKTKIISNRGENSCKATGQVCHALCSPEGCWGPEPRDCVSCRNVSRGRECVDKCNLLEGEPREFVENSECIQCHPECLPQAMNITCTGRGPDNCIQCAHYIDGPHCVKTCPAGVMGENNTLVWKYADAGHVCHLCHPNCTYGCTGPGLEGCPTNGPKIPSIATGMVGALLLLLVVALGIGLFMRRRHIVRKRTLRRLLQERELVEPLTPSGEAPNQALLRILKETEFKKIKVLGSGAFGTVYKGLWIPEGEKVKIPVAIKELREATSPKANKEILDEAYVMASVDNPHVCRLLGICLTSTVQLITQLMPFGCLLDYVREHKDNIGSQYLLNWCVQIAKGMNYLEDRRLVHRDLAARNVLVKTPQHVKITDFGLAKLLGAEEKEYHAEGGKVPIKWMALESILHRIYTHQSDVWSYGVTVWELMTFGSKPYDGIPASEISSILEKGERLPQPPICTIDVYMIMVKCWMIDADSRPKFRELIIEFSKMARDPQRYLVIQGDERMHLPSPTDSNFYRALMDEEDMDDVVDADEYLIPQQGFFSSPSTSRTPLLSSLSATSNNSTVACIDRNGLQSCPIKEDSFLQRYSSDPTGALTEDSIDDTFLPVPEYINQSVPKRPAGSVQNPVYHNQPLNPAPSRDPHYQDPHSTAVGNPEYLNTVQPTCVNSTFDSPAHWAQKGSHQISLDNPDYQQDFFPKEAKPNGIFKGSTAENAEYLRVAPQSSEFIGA

[11] = target: T3, Tyrosine-protein kinase JAK3 (Homo sapiens) (UniProt P52333); assay: Inhibition of JAK3 (unknown origin)
T3 sequence (whole entry): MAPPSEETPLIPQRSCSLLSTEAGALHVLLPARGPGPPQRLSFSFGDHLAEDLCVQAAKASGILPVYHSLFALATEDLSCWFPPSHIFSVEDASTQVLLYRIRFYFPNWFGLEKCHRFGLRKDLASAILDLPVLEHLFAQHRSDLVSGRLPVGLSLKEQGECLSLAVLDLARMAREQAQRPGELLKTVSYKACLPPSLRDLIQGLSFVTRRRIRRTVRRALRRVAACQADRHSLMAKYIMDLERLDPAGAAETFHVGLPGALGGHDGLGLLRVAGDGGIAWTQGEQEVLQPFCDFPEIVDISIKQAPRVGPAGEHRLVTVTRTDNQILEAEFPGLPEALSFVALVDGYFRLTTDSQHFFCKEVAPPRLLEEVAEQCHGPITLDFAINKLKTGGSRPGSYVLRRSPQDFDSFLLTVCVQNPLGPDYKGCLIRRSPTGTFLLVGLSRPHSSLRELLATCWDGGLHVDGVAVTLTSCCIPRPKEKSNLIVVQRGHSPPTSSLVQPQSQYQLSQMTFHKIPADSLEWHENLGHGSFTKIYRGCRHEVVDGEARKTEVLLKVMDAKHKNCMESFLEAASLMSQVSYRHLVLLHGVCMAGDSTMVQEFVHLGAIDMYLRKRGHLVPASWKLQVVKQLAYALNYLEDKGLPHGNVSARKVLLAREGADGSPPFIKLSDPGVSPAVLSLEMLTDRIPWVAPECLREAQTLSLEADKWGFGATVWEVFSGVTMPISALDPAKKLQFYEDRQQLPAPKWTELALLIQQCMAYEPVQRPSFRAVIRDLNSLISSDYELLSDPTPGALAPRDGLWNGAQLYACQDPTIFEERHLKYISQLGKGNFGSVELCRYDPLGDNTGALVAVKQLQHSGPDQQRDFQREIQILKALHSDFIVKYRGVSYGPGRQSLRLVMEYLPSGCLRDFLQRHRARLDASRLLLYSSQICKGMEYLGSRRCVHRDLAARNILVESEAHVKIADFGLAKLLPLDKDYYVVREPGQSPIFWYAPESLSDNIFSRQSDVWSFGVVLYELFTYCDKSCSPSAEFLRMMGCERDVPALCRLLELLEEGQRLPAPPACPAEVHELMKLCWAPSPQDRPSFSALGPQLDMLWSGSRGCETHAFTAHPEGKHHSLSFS

[12] = Terminal plasma concentration in ovalbumin-immunized C57Bl6 mouse at 20 mg/kg, po administered 2 h prior to OVA immunization and measured after 5 hrs; assay type: ADME, organism-based; details: read-out: Cp(T)
How it was run: (§4)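 Terminal blood drug concentrations taken in the mouse reverse passive Arthus study (i.v. OVA plus intradermal IgG anti-OVA), after a single oral dose of 6, 20 or 60 mg/kg given 2 h before induction, sampled 5 h after dosing.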

[13] = Oral bioavailability in Sprague-Dawley rat at 3 mg/kg measured up to 24 hrs by HPLC analysis; assay type: ADME, organism-based; details: in vivo
[14] = target: Receptor tyrosine-protein kinase erbB-2 (Homo sapiens) (UniProt P04626); assay: Inhibition of ERBB2 (unknown origin)
Receptor tyrosine-protein kinase erbB-2 (Homo sapiens), sequence (P04626 whole entry): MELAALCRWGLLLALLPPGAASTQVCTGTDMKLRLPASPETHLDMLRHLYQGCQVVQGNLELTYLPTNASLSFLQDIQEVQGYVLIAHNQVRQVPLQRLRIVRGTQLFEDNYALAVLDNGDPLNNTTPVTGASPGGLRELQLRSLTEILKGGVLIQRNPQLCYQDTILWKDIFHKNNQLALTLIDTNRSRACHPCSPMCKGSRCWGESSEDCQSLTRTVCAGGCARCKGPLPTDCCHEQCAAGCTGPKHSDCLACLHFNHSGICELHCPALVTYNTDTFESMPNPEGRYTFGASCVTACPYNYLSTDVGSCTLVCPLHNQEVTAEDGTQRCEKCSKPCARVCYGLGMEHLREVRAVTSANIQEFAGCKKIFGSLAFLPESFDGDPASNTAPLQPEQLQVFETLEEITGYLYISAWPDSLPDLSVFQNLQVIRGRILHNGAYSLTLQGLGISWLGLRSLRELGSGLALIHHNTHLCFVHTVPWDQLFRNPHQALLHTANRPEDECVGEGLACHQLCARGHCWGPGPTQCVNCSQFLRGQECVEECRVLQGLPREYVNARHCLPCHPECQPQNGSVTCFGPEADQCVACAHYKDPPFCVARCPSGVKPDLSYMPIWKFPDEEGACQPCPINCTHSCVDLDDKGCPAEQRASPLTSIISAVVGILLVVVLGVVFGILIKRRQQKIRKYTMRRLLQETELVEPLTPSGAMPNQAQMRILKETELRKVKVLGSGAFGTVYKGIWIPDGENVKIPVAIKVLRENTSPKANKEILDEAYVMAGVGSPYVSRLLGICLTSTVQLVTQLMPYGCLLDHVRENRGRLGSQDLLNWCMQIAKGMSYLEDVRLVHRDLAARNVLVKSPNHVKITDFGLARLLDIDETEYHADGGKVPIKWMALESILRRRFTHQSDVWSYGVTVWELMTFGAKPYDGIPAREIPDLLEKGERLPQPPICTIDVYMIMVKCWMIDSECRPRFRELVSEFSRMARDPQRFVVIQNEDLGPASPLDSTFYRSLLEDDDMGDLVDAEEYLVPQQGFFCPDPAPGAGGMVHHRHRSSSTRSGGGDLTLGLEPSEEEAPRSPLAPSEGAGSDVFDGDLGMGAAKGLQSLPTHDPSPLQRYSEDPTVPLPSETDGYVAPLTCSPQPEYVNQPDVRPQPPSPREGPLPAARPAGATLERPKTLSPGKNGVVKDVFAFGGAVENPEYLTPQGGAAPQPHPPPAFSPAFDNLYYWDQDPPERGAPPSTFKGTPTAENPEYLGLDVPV

[15] = tested on: Mus musculus; assay: […] activity in ovalbumin-immunized C57Bl6 mouse assessed as reduction in skin swelling at 60 mg/kg, po administered 2 h prior to OVA immunization and measured after 5 hrs by caliper method relative to control; assay type: functional; parameters: scale not given: the % may be the effect or the level left; how it was run: as §3
[16] = Terminal plasma concentration in ovalbumin-immunized C57Bl6 mouse at 60 mg/kg, po administered 2 h prior to OVA immunization and measured after 5 hrs; assay type: ADME, organism-based; details: read-out: Cp(T); how it was run: as §4
[17] = Intrinsic clearance in mouse liver microsomes; assay type: ADME, Microsome
[18] = target: Receptor tyrosine-protein kinase erbB-4 (Homo sapiens, UniProt Q15303); assay: Inhibition of ERBB4 (unknown origin)
Receptor tyrosine-protein kinase erbB-4, sequence (Q15303 whole entry): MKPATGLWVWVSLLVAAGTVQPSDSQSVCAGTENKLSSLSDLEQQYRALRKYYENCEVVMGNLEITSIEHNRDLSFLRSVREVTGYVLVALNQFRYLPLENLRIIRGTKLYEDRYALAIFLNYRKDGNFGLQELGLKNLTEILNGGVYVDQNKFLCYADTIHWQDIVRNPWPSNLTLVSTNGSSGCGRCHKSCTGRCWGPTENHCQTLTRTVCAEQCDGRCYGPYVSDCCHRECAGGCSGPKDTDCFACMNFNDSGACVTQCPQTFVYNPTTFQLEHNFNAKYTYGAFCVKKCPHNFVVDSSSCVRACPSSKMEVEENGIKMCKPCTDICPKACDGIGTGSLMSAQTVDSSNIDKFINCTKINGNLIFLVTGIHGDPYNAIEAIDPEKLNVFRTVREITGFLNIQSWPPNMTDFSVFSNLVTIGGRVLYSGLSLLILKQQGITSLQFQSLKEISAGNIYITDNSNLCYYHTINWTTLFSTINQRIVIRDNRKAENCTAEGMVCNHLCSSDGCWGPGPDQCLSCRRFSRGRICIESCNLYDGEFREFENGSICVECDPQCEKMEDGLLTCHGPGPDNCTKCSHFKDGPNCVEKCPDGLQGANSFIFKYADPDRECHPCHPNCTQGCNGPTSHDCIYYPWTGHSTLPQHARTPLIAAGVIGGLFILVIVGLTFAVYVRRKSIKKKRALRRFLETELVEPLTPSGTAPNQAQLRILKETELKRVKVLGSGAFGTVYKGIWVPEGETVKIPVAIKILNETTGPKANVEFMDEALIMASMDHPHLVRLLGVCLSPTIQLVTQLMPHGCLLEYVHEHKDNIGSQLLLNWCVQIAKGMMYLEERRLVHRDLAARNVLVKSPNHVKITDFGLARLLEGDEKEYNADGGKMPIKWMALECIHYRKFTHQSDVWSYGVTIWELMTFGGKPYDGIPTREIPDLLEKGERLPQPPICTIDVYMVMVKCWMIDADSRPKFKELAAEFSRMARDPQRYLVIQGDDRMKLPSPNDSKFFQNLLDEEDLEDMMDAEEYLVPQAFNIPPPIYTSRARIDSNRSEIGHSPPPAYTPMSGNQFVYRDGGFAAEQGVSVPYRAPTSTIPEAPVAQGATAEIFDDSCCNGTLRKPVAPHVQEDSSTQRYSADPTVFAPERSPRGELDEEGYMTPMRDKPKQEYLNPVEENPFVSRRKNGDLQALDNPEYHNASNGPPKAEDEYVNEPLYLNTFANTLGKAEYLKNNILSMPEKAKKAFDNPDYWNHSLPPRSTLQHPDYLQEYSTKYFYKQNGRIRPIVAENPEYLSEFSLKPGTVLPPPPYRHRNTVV

[19] = Terminal plasma concentration in ovalbumin-immunized C57Bl6 mouse at 6 mg/kg, po administered 2 h prior to OVA immunization and measured after 5 hrs; assay type: ADME, organism-based; details: read-out: Cp(T); how it was run: as §4
[20] = target: T1, Tyrosine-protein kinase BTK; assay: Irreversible inhibition of human BTK kinase domain by LC/MS analysis
[21] = Clearance in Sprague-Dawley rat at 3 mg/kg, po measured up to 24 hrs by HPLC analysis; assay type: ADME, organism-based; details: in vivo
[22] = target: T1, Tyrosine-protein kinase BTK; assay: Inhibition of BTK in vitamin D3 differentiated human THP1 cells assessed as inhibition of FCgammaR-induced IL8 production measured after 24 hrs by immunoblot analysis
[23] = target: T2, Epidermal growth factor receptor; assay: Inhibition of EGFR (unknown origin)
[24] = tested on: Mus musculus; assay: […] activity in ovalbumin-immunized po dosed C57Bl6 mouse assessed as reduction in skin swelling administered 2 h prior to OVA immunization and measured after 5 hrs by caliper method; assay type: functional, organism-based; details: dose mg/kg 6-60, time 2.0 hrs; how it was run: as §3

T1 sequence (Q06187 whole entry): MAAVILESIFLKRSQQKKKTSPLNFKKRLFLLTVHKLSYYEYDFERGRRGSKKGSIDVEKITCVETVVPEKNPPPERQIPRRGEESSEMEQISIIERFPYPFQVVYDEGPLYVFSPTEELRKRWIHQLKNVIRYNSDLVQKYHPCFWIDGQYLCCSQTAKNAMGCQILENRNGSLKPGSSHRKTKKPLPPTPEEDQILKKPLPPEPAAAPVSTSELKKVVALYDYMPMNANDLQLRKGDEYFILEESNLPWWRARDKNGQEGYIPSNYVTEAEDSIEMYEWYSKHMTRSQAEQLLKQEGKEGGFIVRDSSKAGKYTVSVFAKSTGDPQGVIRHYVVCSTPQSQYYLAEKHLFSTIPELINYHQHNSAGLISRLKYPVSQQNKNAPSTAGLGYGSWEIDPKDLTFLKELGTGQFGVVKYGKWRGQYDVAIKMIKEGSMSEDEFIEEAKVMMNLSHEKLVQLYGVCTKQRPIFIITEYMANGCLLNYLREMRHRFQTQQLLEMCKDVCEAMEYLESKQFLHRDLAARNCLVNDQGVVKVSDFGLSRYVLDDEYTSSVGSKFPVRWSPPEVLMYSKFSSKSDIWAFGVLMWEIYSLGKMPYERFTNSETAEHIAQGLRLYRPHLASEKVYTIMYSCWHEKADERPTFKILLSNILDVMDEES

Structure (SMILES) | pIC50 [1] | Intrinsic clearance (CLint) [2] [µL/min/mg] | pIC50 [3] | Intrinsic clearance (CLint) [4] [µL/min/mg] | clearance [5] [mL/min/kg] | Activity [7] [%] | further results
CCC(=O)N(C)Cc1c[nH]c2ncnc(-c3cccc(NC(=O)c4ccc(C(C)(C)C)cc4)c3C)c12 | 5.41 |  |  |  |  |  | 
C=CC(=O)N1CC=C(c2c[nH]c3ncnc(-c4cc(F)cc(NC(=O)c5ccc(C6CC6)cc5)c4C)c23)CC1 |  | 660 |  | 408 | > 300 | 96 | 
C=CC(=O)N1CCCC(c2c[nH]c3ncnc(-c4cc(F)cc(NC(=O)c5ccc(C6CC6)cc5)c4C)c23)C1 (stereo not given) | 6.41 | 603 | 5.10 | > 700 |  |  | 
C=CC(=O)N(C)Cc1c[nH]c2ncnc(-c3cccc(NC(=O)c4ccc(C5CC5)cc4)c3C)c12 | 6.72 | 252 | 5.13 | 578 |  |  | 
C=CC(=O)N1CCC[C@@H](n2nc(-c3ccc(Oc4ccccc4)cc3)c3c(N)ncnc32)C1 [IBRUTINIB] |  |  |  |  |  | 93 | Activity [8]: 84%; concentration at 2 h [9]: 187 nM
C=CC(=O)N(C)Cc1c[nH]c2ncnc(-c3cccc(NC(=O)c4ccc(C(C)(C)C)cc4)c3C)c12 |  | > 700 | 6.03 | 693 |  |  | pIC50 [10]: < 5.10; inhibition [11]: inactive; concentration at 2 h [12]: 14 nM; bioavailability [13]: 2%; inhibition [14]: inactive; Activity [15]: 65%; concentration at 2 h [16]: 118 nM; CLH [17]: 554 µL/min/mg; pIC50 [18]: < 5.00; concentration at 2 h [19]: 4 nM; inhibition [20]: Active; CL/F [21]: > 300 mL/min/kg; pIC50 [22]: 7.10; pIC50 [23]: < 5.00; Activity [24]: Dose-dependent effect; Activity [6]: inactive

Further lines, with some results ahead:

pIC50 [1] | Intrinsic clearance (CLint) [2] [µL/min/mg] | pIC50 [3] | Intrinsic clearance (CLint) [4] [µL/min/mg] | clearance [5] [mL/min/kg] | Structure (SMILES) | Activity [7] [%] | further results
9.00 | 126 | 7.72 | 578 |  | C=CC(=O)N1CCC(c2c[nH]c3ncnc(-c4cc(F)cc(NC(=O)c5ccc(C6CC6)cc5)c4C)c23)CC1 |  | 
8.30 | 111 | 6.65 | 171 |  | C=CC(=O)N1CCC(c2c[nH]c3ncnc(-c4cc(F)cc(NC(=O)c5ccc(C6CC6)cc5)c4C)c23)C1 (stereo not given) |  | 
7.59 | 308 | 5.90 | > 700 |  | C=CC(=O)N(C)Cc1c[nH]c2ncnc(-c3cc(F)cc(NC(=O)c4ccc(C5CC5)cc4)c3C)c12 |  | 
9.22 | > 700 | 7.59 | 628 | 176 | Cc1c(NC(=O)c2ccc(C3CC3)cc2)cc(F)cc1-c1ncnc2[nH]cc(C3=CCN(C(=O)/C=C/CN4CCCC4)CC3)c12 |  | Activity [6]: inactive
8.92 | 39 | 7.80 | 98 | 300 | C=CC(=O)N(C)C(=O)Cc1c[nH]c2ncnc(-c3cc(F)cc(NC(=O)c4ccc(C5CC5)cc4)c3C)c12 | 44 | 
8.22 | 459 | 7.18 | 127 | > 300 | C/C=C/C(=O)N1CC=C(c2c[nH]c3ncnc(-c4cc(F)cc(NC(=O)c5ccc(C6CC6)cc5)c4C)c23)CC1 | 70 | 
8.85 | 3 | 6.52 | 41 | 183 | C=CC(=O)N1CC(O)(c2c[nH]c3ncnc(-c4cc(F)cc(NC(=O)c5ccc(C6CC6)cc5)c4C)c23)C1 |  | 

— ChEMBL document CHEMBL4665670 (ACS Med Chem Lett, 2019)
